From PubChem BioAssay
KCNQ1 inh – blocks the human KCNQ1 potassium channel; P51787; CHO-K1 KCNQ1, FluxOR thallium flux fluorescence; hits give high values; B-score at 10 µM; 310,000 compounds, 1.3% hits; AID 2642;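 active means compounds whose thallium flux B-score, printed positive for inhibition, exceeds three library SD while starting fluorescence stays within three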;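 further: channel opened by potassium depolarization with thallium stimulus after 20 min compound exposure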
Target sequence (P51787 whole entry, looked up): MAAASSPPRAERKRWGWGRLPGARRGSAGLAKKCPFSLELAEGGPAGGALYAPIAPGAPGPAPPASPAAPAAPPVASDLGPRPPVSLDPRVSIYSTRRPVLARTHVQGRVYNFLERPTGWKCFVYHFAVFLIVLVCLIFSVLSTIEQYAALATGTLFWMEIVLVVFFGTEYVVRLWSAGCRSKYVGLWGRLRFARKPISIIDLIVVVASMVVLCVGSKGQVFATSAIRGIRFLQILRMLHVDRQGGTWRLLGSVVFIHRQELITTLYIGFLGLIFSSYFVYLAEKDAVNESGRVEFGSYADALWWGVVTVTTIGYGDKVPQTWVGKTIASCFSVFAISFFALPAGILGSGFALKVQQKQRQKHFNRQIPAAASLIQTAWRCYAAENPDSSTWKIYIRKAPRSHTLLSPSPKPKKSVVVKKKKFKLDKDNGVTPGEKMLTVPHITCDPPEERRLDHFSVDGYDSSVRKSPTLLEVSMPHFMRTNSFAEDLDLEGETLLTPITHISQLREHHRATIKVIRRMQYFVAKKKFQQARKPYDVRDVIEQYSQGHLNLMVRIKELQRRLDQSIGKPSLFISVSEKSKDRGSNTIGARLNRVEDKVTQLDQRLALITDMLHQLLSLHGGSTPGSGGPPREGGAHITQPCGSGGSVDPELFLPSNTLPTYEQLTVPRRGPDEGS
KCNK3 inh – human KCNK3 channel inhibition, primary screen | O14649 | CHO-KCNK3 thallium flux, FluxOR fluorescence; hits give low values | B-score at 10 µM | 340,000 compounds, 0.84% hits;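 active means B-score under library mean minus 4 SD, starting fluorescence ratio at most library mean plus 5 SD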;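 further: more negative B-score means stronger inhibition of thallium flux through KCNK3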
KCNQ1 act – human KCNQ1 channel potentiation or activation. P51787. CHO-K1 KCNQ1, thallium flux FluxOR fluorescence; hits give high values. B-score at 10 µM. 310,000 compounds, 0.35% hits. AID 2648;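 active means fluorescence ratio B-score, a plate-corrected score, at least three library SD, with initial intensity B-score within 5 SD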
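Material: CHO-K1 cells stably expressing KCNQ1. Medium: assay buffer for compound exposure, DMSO matched across wells. Reagent: K+/Tl+ depolarizing stimulus. Compound dosing: single-concentration screen. Times: 37 °C overnight plating, 90-min dark dye load, 20-min compound pretreatment. Technique: FluxOR Tl+ flux fluorescence.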
Kir21 block – blocks the mouse Kir2.1 inward-rectifier potassium channel; HEK293-Kir2.1, FluxOR thallium flux fluorescence; hits give low values; B-score at 10 µM; 310,000 compounds, 0.85% hits;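 active means fluorescence ratio B-score at or below minus 3 SD of library scores, with starting-brightness B-score within 2 SD, cut at about -4.2 in these data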;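 further: channel flux triggered by added potassium and thallium sulfate stimulus; B-score of peak minus minimum fluorescence over baseline after thallium stimulus; more negative B-score means stronger Kir2.1 block with less thallium influx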
hERG protect – hERG (human) protection from proarrhythmic block; Q12809; CHO-hERG, FluxOR thallium flux, dofetilide IC70 present; activation (rescue from dofetilide block), less the hit threshold, % at 10 µM; 310,000 compounds, 0.51% hits; AID 1511;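 active means activation above the mean of controls blocked by dofetilide plus 5 SD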;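 further: thallium influx through hERG after potassium depolarization seen as dye fluorescence rise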
KCNK9 inh – blocks the human KCNK9 two-pore domain potassium channel; Q9NPC2; HEK293 KCNK9, FluxOR thallium flux fluorescence; hits give low values; B-score at 10 µM; 310,000 compounds, 1.2% hits;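 active means ratio B-score over 3 SD below the library mean, with starting fluorescence within 5 SD of its mean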;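 further: negative B-score means less thallium flux so channel inhibition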
KCNK9 block conf – confirmation of human KCNK9 potassium channel inhibitors; inhibition, % at 10 µM; HEK293 KCNK9 cells, FluxOR thallium flux fluorescence; shares compounds with KCNK9 inh; 4,900 compounds, 43% hits;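 active means thallium signal inhibited by more than 5 SD of the compound-free buffer control wells, on both duplicate plates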
Kir21 sel – selectivity of KCNK9 modulators against mouse Kir2.1 | shares compounds with KCNK9 inh | Kir2.1 cells, FluxOR thallium flux fluorescence | inhibition, % at 10 µM | 4,900 compounds, 4% hits | AID 492993;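 active means thallium signal drop more than 5 SD beyond the mean of the no-compound control wells, seen in both duplicate plates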;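 further: signal is fluorescence rise after thallium addition divided by baseline fluorescence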
KCNK9 uninduced – non-induced cell nonspecific activity of KCNK9 modulators | shares compounds with KCNK9 inh | non-induced KCNK9-HEK293, FluxOR thallium flux | inhibition, % at 10 µM | 4,900 compounds, 40% hits | AID 492997;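 active means thallium signal drop beyond 5 SD of the untreated control mean, on both duplicate plates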
KCNK3 inh conf – human KCNK3 channel inhibition, confirmation assay; shares compounds with KCNK3 inh; CHO-KCNK3 thallium flux, FluxOR fluorescence; 0% buffer, 100% carvedilol maximal block; ratio percent of control, % at 10 µM; 2,400 compounds, 99% hits; AID 651638;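 active means ratio percent of control, averaged over triplicates, above buffer control mean plus 5 SD, cut at about 64% in these data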;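 further: ratio is the fluorescence rise from min to max over baseline after thallium stimulus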
KCNK3 uninduced – activity in cells without induced KCNK3 expression | shares compounds with KCNK3 inh | non-induced KCNK3 parental cells, FluxOR thallium flux; hits give low values | thallium flux ratio (lower = more inhibition) at 10 µM | 2,400 compounds, 40% hits | AID 651747;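 active means thallium flux ratio, averaged over three wells, more than 5 SD below the buffer control mean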;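 further: host cells are CHO cells without KCNK3 induction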
Hits are given with their value; 0 = inactive; - = no result shown. Sampled rows, rich in hits. Any-hit rate of the full collection: about 3.7%.

SMILES	KCNQ1 inh	KCNK3 inh	KCNQ1 act	Kir21 block	hERG protect	KCNK9 inh	KCNK3 inh conf	KCNK3 uninduced	others
CCOc1ccc(NS(=O)(=O)c2ccc(C(=O)N(C)Cc3cccc(OC)c3OC)cc2)cc1	0	0	0	0	0	0	-	-	KCNK9 block conf=0;Kir21 sel=0;KCNK9 uninduced=0
CCOc1ccc(OCCOC(=O)C2CCN(S(=O)(=O)c3ccc(C)c(C)c3)CC2)cc1	0	0	0	0	0	0	-	-	KCNK9 block conf=0;Kir21 sel=0;KCNK9 uninduced=0
COc1ccc(C(=O)NCCSc2ccccc2)cc1	0	0	0	0	0	0	-	-
CCOC(=O)C1=C(C)Nc2nnnn2C1c1ccccc1Cl (stereo not drawn)	-	0	-	-	-	-	-	-
CC(C)NC(=O)CN1CCC(O)(c2ccccc2)CC1	0	0	0	0	0	0	-	-
COc1ccc(CCC(=O)N2CCN(c3cccc(C)c3C)CC2)cc1	0	0	0	0	0	0	-	-	KCNK9 block conf=0;Kir21 sel=0;KCNK9 uninduced=0
C[C@H]1CN([C@@H](C)CO)C(=O)c2cc(NS(=O)(=O)c3ccc(Cl)cc3)ccc2O[C@@H]1CN(C)CC1CCCCC1	-	-13.3	-	-	-	-	93.3	0
CC(OC(=O)c1ccc(O)cc1)C(=O)Nc1cc(C(F)(F)F)ccc1Cl (stereo not drawn)	6	-9.8	0	0	0	-11	139	0.12	KCNK9 block conf=0;Kir21 sel=0;KCNK9 uninduced=48%
O=C(CCOc1cccc(Br)c1)Nc1ccc(F)c(S(=O)(=O)N2CCOCC2)c1	-	-11.9	-	-	-	-	97.0	0
O=C(NCC1CCCN1S(=O)(=O)c1cccs1)C(=O)Nc1ccc(F)cc1F (stereo not drawn)	0	0	0	0	0	0	-	-
CCSc1nc(-c2ccc(OC)cc2)ccc1C#N	0	-8.8	0	0	0	0	113	0
Cc1cc(C)c(NC(=O)CNC(=O)CSc2nnc(N)s2)c(C)c1	0	0	0	0	0	0	-	-
CC(C)CCN(C(=S)Nc1cccc(C(F)(F)F)c1)C(C)c1ccccn1 (stereo not drawn)	0	-14	0	0	0	-9.33	130.3	0.129	KCNK9 block conf=63.5%;Kir21 sel=0;KCNK9 uninduced=42.0%
Clc1nc(-c2ccccc2)cc(-c2ccc(Br)cc2)n1	6	-9.8	0	0	0	-12.4	103.3	0	KCNK9 block conf=55.0%;Kir21 sel=0;KCNK9 uninduced=51.0%
CN(C)S(=O)(=O)c1ccc(C(=O)NCc2ccco2)cc1	0	-9.2	0	0	0	0	72	0
Cc1noc(C)c1COc1ccccc1C(=O)NCc1ccccc1Cl	0	-8.8	0	0	0	0	105	0
Cc1nn(Cc2ccc(C(=O)Nc3ccc(C(=O)OC(C)C)cc3)o2)c(C)c1Cl	0	-9.5	0	0	0	-10	107	0	KCNK9 block conf=56%;Kir21 sel=0;KCNK9 uninduced=0
CC(NC(=O)CCNC(=O)N1CCn2c1nc1ccccc12)c1ccccc1 (stereo not drawn)	0	0	0	0	0	0	-	-
CC(=O)Nc1sc(C)c(C)c1C(=O)OCCOc1ccccc1	0	-11	0	0	0	-13	125	0.13	KCNK9 block conf=46%;Kir21 sel=0;KCNK9 uninduced=46%
CC1(C)CC(=O)C2=C(C1)N1C(=C(C#N)C2c2ccccc2Cl)N=C(N)c2ccccc21 (stereo not drawn)	0	-13	0	0	0	-15	90	0	KCNK9 block conf=42%;Kir21 sel=0;KCNK9 uninduced=44%
c1ccc(CC2CCN(Cc3nc(-c4ccccc4)no3)CC2)cc1	0	0	0	0	0	0	-	-	KCNK9 block conf=0;Kir21 sel=0;KCNK9 uninduced=0
COc1ccc(-c2n[nH]c3c2CN(C(=O)c2ccccc2)CC3)cc1	0	0	0	0	0	0	-	-	KCNK9 block conf=0;Kir21 sel=0;KCNK9 uninduced=0
Cc1cc(NCCNC2=CC(=O)CCC2)nc2ccccc12	0	0	0	0	0	0	-	-
CC(C(=O)N1CCCC1)N(c1ccccc1)S(C)(=O)=O (stereo not drawn)	0	0	0	0	0	0	-	-
CC(C)Oc1cccc(C(=O)C2CCCN(C(=O)c3ccnn3C)C2)c1 (stereo not drawn)	0	-10	0	0	0	0	98	0	KCNK9 block conf=0;Kir21 sel=0;KCNK9 uninduced=0
SMILES	KCNQ1 inh	KCNK3 inh	KCNQ1 act	Kir21 block	hERG protect	KCNK9 inh	KCNK3 inh conf	KCNK3 uninduced	others
CCCN(N=Nc1cccc([N+](=O)[O-])c1)c1cccc([N+](=O)[O-])c1	0	-9.18	0	0	0	-12.4	115.0	0	KCNK9 block conf=50.0%;Kir21 sel=0;KCNK9 uninduced=43.0%
COc1cc(N)c(Cl)cc1C(=O)OCC(=O)NC(=O)NCc1ccco1	-	0	-	-	-	-	-	-
Cc1cccc(C)c1OCC(=O)Nc1ccccc1N1CCCCC1	0	-9.32	0	0	0	-7.6	114.0	0
CCC(C)Nc1nc(N)c([N+](=O)[O-])c(Nc2cc(OC)ccc2OC)n1 (stereo not drawn)	0	0	0	0	0	-9.7	136	0.13	KCNK9 block conf=40%;Kir21 sel=0;KCNK9 uninduced=0
COc1cccc(CN2CCN(S(=O)(=O)c3ccc(Cl)s3)CC2)c1	0	-9.22	0	0	0	0	116.3	0.127
CN(N=Nc1cccc([N+](=O)[O-])c1)c1cccc([N+](=O)[O-])c1	0	0	0	0	0	-10.6	90.0	0	KCNK9 block conf=0;Kir21 sel=0;KCNK9 uninduced=33.5%
N#Cc1cc2c(nc1SCc1ccc(Cl)nc1)CCCCC2	0	-11.4	0	0	0	-6.98	116.0	0.159
CCOCCCNC(=O)CNC(=S)N(Cc1ccc(C)cc1)Cc1ccco1	0	0	0	0	0	0	-	-
O=C(NCCc1cccc(Cl)c1)c1ccc(Cl)c([N+](=O)[O-])c1	0	0	0	0	0	0	-	-	KCNK9 block conf=0;Kir21 sel=0;KCNK9 uninduced=0
COc1ccccc1C(=O)Oc1ccc(C(C)(C)C)cc1	0	-9.1	0	0	0	0	92.7	0.157	KCNK9 block conf=0;Kir21 sel=0;KCNK9 uninduced=0
CCOC(=O)c1cc(C)sc1NC(=O)CSC1=NCCS1	0	-11.5	0	0	0	0	119.3	0
COc1ccccc1-c1cc(C(=O)N/N=C/c2cccs2)c2ccccc2n1	0	-9.4	0	0	0	0	109	0
S=C(Nc1ccccc1Cl)N(CCN1CCCCC1)Cc1ccco1	0	0	0	0	0	0	-	-
Cc1ccc(C(=O)N2CCCCC2C(=O)O)cc1S(=O)(=O)N1CCCCC1 (stereo not drawn)	-	0	-	-	-	-	-	-
COC(=O)C1=C(C)N(C2CCCCC2)C(=O)/C1=C\c1cccs1	0	-9.8	0	0	0	0	98	0.14
C[C@]12c3[nH]c4ccccc4c3CCN1C(=O)C(CC(=O)NCCN1CCOCC1)C[C@@H]2C(=O)N1CCCCC1 (stereo partly drawn)	-	0	-	-	-	-	-	-
